Legend:
CAL-27 [1] = assay: Potentiation of cisplatin-induced cytotoxicity against human CAL27 cells assessed as decrease in cell viability at 0.5 uM preincubated for 48 hrs followed by cisplatin treatment measured after 72 hrs by MTT assay relative to cisplatin alone; assay type: functional
Procedure, shortened: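 Cells were preincubated 48 h with HDAC inhibitor, then cisplatin was added over a concentration range for 72 h, with MTT read-out. Shift factor is cisplatin-alone IC50 divided by combination IC50. Data are mean ± SEM of pooled data from at least three independent experiments, each in triplicate. Significance was by t test (p < 0.05).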

[2] = biological target: T1, Histone deacetylase 1/6 (Homo sapiens) (UniProt Q13547+Q9UBN7); assay: Inhibition of HDAC1/HDAC6 in human Cal27CisR cells assessed as potentiation of cisplatin-induced cytotoxicity by measuring fold reduction in cisplatin IC50 at 0.5 uM preincubated for 48 hrs followed by cisplatin treatment measured after 72 hrs by MTT assay relative to cisplatin alone; assay type: cell-based
T1 sequence (Q13547 whole entry, looked up): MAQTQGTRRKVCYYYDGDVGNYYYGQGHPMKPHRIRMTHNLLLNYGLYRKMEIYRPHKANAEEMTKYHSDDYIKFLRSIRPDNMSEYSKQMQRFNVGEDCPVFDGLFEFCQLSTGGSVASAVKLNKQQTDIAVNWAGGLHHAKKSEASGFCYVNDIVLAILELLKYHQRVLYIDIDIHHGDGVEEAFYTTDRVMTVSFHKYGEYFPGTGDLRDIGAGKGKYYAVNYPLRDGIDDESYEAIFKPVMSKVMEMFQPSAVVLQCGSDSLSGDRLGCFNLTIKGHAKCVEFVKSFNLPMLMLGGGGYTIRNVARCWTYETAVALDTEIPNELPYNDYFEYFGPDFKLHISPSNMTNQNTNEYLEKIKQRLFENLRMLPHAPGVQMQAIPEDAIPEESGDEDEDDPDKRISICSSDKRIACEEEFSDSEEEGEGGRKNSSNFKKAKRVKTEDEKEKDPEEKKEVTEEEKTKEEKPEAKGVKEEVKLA
T1 sequence (Q9UBN7 whole entry, looked up): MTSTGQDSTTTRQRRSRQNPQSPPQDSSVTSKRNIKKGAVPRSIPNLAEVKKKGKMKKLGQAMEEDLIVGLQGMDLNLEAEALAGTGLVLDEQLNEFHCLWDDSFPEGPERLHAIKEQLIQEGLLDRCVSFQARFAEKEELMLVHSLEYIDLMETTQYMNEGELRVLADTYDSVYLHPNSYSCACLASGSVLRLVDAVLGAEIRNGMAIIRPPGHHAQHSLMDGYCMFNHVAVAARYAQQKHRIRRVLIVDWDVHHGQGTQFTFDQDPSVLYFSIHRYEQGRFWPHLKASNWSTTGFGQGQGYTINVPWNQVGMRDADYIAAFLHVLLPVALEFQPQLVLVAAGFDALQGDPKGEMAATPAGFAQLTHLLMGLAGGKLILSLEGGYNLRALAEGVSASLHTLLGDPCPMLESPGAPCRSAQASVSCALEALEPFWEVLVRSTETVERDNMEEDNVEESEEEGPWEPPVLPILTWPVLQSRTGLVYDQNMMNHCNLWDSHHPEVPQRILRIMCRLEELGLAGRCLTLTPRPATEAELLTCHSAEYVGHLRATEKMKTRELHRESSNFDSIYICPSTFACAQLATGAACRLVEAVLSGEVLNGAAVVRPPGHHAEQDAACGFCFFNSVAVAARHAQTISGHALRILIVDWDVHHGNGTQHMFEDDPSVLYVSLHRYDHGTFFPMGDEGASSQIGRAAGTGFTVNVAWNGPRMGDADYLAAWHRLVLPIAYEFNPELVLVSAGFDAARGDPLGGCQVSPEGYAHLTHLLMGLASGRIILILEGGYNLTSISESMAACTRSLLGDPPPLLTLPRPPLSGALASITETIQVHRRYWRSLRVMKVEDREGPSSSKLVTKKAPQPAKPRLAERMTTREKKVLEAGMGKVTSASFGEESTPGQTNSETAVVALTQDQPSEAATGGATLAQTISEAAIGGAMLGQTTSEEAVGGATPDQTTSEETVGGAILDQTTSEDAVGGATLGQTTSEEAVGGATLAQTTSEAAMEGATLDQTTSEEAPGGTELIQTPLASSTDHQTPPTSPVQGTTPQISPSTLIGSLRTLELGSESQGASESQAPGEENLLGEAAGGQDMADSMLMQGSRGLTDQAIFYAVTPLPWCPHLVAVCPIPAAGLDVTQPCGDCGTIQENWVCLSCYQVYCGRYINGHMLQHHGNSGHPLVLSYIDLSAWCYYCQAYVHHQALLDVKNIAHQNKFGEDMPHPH
Procedure, shortened: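 Cal27CisR cells were pretreated 48 h with 0.5 μM inhibitor, then exposed to increasing cisplatin concentrations for 72 h, with IC50 by MTT. The shift factor is the IC50 of cisplatin alone divided by the IC50 of the combination. Data are mean ± SEM of pooled independent experiments (at least three), each in triplicate, and significance was tested by t test (p < 0.05).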

CAL-27 [3] = assay: Potentiation of 0.316 uM cisplatin-induced cytotoxicity against human CAL27 cells assessed as decrease in cell viability by measuring combination index at 700 uM preincubated for 48 hrs followed by cisplatin treatment measured after 72 hrs by MTT assay; assay type: functional; conditions: in the assay text read “at 700 nM” for “at 700 uM”
Procedure, shortened: (§1)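 Cal27 and cisplatin-resistant Cal27CisR cells were preincubated with the HDAC inhibitor for 48 h, then given cisplatin in combination. Viability was read by MTT after 72 h. The combination index was computed by the Chou–Talalay method: CI > 1 is antagonism, CI = 1 is additive, and CI < 0.9 is synergism. Points with fraction affected below 0.20 were flagged.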

CAL-27 [4] = assay: Potentiation of 0.316 uM cisplatin-induced cytotoxicity against human CAL27 cells assessed as decrease in cell viability by measuring combination index at 400 uM preincubated for 48 hrs followed by cisplatin treatment measured after 72 hrs by MTT assay; assay type: functional; conditions: in the assay text read “at 400 nM” for “at 400 uM”; procedure, shortened: as §1
CAL-27 [5] = assay: Potentiation of 0.5 uM cisplatin-induced cytotoxicity against human CAL27 cells assessed as decrease in cell viability by measuring combination index at 400 uM preincubated for 48 hrs followed by cisplatin treatment measured after 72 hrs by MTT assay; assay type: functional; conditions: in the assay text read “at 400 nM” for “at 400 uM”; procedure, shortened: as §1
CAL-27 [6] = assay: Potentiation of 1 uM cisplatin-induced cytotoxicity against human CAL27 cells assessed as decrease in cell viability by measuring combination index at 300 uM preincubated for 48 hrs followed by cisplatin treatment measured after 72 hrs by MTT assay; assay type: functional
Procedure, shortened: (§2)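 HDAC inhibitor was added 48 h before cisplatin, then cells were exposed to cisplatin for 72 h and viability was read by MTT assay. Combination index was computed by the Chou–Talalay method: CI > 1 is antagonism, CI = 1 additive, CI < 0.9 synergism. Points with fraction affected below 0.20 were flagged.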

CAL-27 [7] = assay: Potentiation of 2 uM cisplatin-induced cytotoxicity against human CAL27 cells assessed as decrease in cell viability by measuring combination index at 200 uM preincubated for 48 hrs followed by cisplatin treatment measured after 72 hrs by MTT assay; assay type: functional; conditions: in the assay text read “at 200 nM” for “at 200 uM”; procedure, shortened: as §2
CAL-27 [8] = assay: Potentiation of 2 uM cisplatin-induced cytotoxicity against human CAL27 cells assessed as decrease in cell viability by measuring combination index at 400 uM preincubated for 48 hrs followed by cisplatin treatment measured after 72 hrs by MTT assay; assay type: functional; conditions: in the assay text read “at 400 nM” for “at 400 uM”; procedure, shortened: as §2
CAL-27 [9] = assay: Potentiation of 5 uM cisplatin-induced cytotoxicity against human CAL27 cells assessed as decrease in cell viability by measuring combination index at 400 uM preincubated for 48 hrs followed by cisplatin treatment measured after 72 hrs by MTT assay; assay type: functional; conditions: in the assay text read “at 400 nM” for “at 400 uM”; procedure, shortened: as §2
[10] = biological target: T1, Histone deacetylase 1/6 (Homo sapiens); assay: Inhibition of HDAC1/HDAC6 in human Cal27CisR cells assessed as potentiation of 3.16 uM cisplatin-induced cytotoxicity by measuring combination index at 300 uM preincubated for 48 hrs followed by cisplatin treatment measured after 72 hrs by MTT assay; assay type: cell-based
Procedure, shortened: (§3)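 Cal27CisR cells preincubated 48 h with the HDAC inhibitor, then exposed to cisplatin for 72 h. Viability read by MTT. Combination index calculated by the Chou–Talalay method: CI > 1 antagonism, CI = 1 additive, CI < 0.9 synergism. Points with fraction affected below 0.20 are flagged. Values are the mean of three experiments.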

[11] = biological target: T1, Histone deacetylase 1/6 (Homo sapiens); assay: Inhibition of HDAC1/HDAC6 in human Cal27CisR cells assessed as potentiation of 3.16 uM cisplatin-induced cytotoxicity by measuring combination index at 400 uM preincubated for 48 hrs followed by cisplatin treatment measured after 72 hrs by MTT assay; assay type: cell-based; procedure, shortened: as §1
[12] = biological target: T1, Histone deacetylase 1/6 (Homo sapiens); assay: Inhibition of HDAC1/HDAC6 in human Cal27CisR cells assessed as potentiation of 10 uM cisplatin-induced cytotoxicity by measuring combination index at 100 uM preincubated for 48 hrs followed by cisplatin treatment measured after 72 hrs by MTT assay; assay type: cell-based; procedure, shortened: as §3
[13] = biological target: T1, Histone deacetylase 1/6 (Homo sapiens); assay: Inhibition of HDAC1/HDAC6 in human Cal27CisR cells assessed as potentiation of 10 uM cisplatin-induced cytotoxicity by measuring combination index at 400 uM preincubated for 48 hrs followed by cisplatin treatment measured after 72 hrs by MTT assay; assay type: cell-based; procedure, shortened: as §3
[14] = biological target: T1, Histone deacetylase 1/6 (Homo sapiens); assay: Inhibition of HDAC1/HDAC6 in human Cal27CisR cells assessed as potentiation of cisplatin-induced apoptosis at 0.5 uM preincubated for 48 hrs followed by cisplatin treatment for 6 hrs measured after 24 hrs by propidium iodide dye-based flow cytometry (reference value: 20.3%); assay type: cell-based; set-up: scale not given: the % may be the effect or the level left
[15] = biological target: T1, Histone deacetylase 1/6 (Homo sapiens); assay: Inhibition of HDAC1/HDAC6 in human Cal27CisR cells assessed as potentiation of 5 uM cisplatin-induced cytotoxicity by measuring combination index at 100 nM preincubated for 48 hrs followed by cisplatin treatment measured after 72 hrs by MTT assay
[16] = biological target: T1, Histone deacetylase 1/6 (Homo sapiens); assay: Inhibition of HDAC1/HDAC6 in human Cal27CisR cells assessed as potentiation of 5 uM cisplatin-induced cytotoxicity by measuring combination index at 200 nM preincubated for 48 hrs followed by cisplatin treatment measured after 72 hrs by MTT assay
[17] = biological target: T1, Histone deacetylase 1/6 (Homo sapiens); assay: Inhibition of HDAC1/HDAC6 in human Cal27CisR cells assessed as potentiation of 20 uM cisplatin-induced cytotoxicity by measuring combination index at 100 nM preincubated for 48 hrs followed by cisplatin treatment measured after 72 hrs by MTT assay
[18] = biological target: T1, Histone deacetylase 1/6 (Homo sapiens); assay: Inhibition of HDAC1/HDAC6 in human Cal27CisR cells assessed as potentiation of 20 uM cisplatin-induced cytotoxicity by measuring combination index at 300 nM preincubated for 48 hrs followed by cisplatin treatment measured after 72 hrs by MTT assay

Row | Structure (SMILES) | fold change (FC) (CAL-27 [1]) | fold change (FC) [2] | CI (CAL-27 [3]) | CI (CAL-27 [4]) | CI (CAL-27 [5]) | CI (CAL-27 [6]) | CI (CAL-27 [7]) | CI (CAL-27 [8]) | CI (CAL-27 [9]) | CI [10] | CI [11] | CI [12] | CI [13] | Activity [14] | CI [15] | CI [16] | CI [17] | CI [18]
1 | COc1cc(NC(=O)NOCCCCCC(=O)NO)c2nccc(C)c2c1 | 6.1 | 8.2 | 0.68 | <0.2 | 0.91 | 0.44 | 0.39 | 0.27 | 0.29 | < 0.2 | < 0.2 | < 0.2 | 0.26 | 59.7% | < 0.2 | < 0.2 | 0.73 | 0.34
2 | COc1cc(NC(=O)NOCCCCCC(=O)NO)c2nc(OC)cc(C)c2c1 | 8.7 | 11.2 | 0.82 | 0.97 | 0.75 | 0.64 | 0.33 | 0.38 | 0.36 | 0.46 | 0.3 | 0.41 | 0.16 | 59.7% | 0.66 | 0.38 | 0.34 | 0.17

From ChEMBL document CHEMBL4014350, “Alkoxyurea-Based Histone Deacetylase Inhibitors Increase Cisplatin Potency in Chemoresistant Cancer Cell Lines” (J Med Chem, 2017)
